Results reported in ChEMBL document CHEMBL5233277, “Oxidative Metabolism as a Modulator of Kratom's Biological Actions” (J Med Chem, 2021).
Activity calls are given as the source filed them. No cut-off for these calls is given here.

Assays:
[1] = Toxicity in MOR knock out C57BL/6J mouse at 50 mg/kg, sc in presence of naltrindole; assay type: organism-based; settings: in vivo
[2] = Toxicity in CD1 mouse assessed as fatality at 10 ug, IT; settings: in vivo, other, dose 10 µg
[3] = Toxicity in MOR knock out C57BL/6J mouse at 50 mg/kg, sc in presence of norbinaltorphimine; assay type: organism-based; settings: in vivo
[4] = Toxicity in C57BL/6J mouse at 50 mg/kg, sc in presence of naltrindole; assay type: organism-based; settings: in vivo
[5] = Toxicity in sc dosed 129Sv6 mouse assessed as lethality; assay type: organism-based; settings: in vivo
Summary of the method: (§1)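 Groups of mice (n = 6 per dose) received graded subcutaneous doses in DMSO/solutol/saline (1:1:8) and were scored for lethality. […] Strains were 129Sv6 for line 3 and CD1 for […], both purchased from Jackson Laboratories.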

[6] = target: T1, Delta-type opioid receptor (Mus musculus, UniProt P32300); assay: Displacement of [125]IBNtxA from mouse DOR stably expressed in CHO cell membranes incubated for 90 mins; design: species or system Membrane
T1 sequence (P32300 whole entry): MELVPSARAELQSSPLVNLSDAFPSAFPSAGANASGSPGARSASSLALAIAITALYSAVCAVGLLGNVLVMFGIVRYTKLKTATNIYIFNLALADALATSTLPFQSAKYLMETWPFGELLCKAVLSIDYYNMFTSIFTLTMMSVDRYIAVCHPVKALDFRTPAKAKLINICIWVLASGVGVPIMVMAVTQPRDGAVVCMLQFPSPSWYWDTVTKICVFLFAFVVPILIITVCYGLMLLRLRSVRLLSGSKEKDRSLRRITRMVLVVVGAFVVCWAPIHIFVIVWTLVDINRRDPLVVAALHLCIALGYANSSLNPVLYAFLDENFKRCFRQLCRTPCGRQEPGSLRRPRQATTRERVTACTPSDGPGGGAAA
Summary of the method: (§2)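 MOR: 50 mM potassium phosphate with 5 mM MgSO4, 20 μg/mL protein. KOR and DOR: 50 mM potassium phosphate pH 7.0, 40 μg/mL protein. 25 °C, 90 min; glass-fiber filtration; levallorphan 8 μM defines nonspecific binding. Ki from IC50; at least three replicates.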

[7] = target: T1, Delta-type opioid receptor; assay: (§3) Antagonist activity at mouse DOR expressed in CHO cell membranes assessed as inhibition of DPDPE induced [35S]-GTPgammaS binding incubated for 60 mins by scintillation spectroscopy analysis; design: species or system Membrane
[8] = Toxicity in C57BL/6J mouse at 50 mg/kg, sc in presence of norbinaltorphimine; assay type: organism-based; settings: in vivo
[9] = Toxicity in sc dosed CD1 mouse assessed as lethality; assay type: organism-based; settings: in vivo; summary of the method: as §1
[10] = target: T2, Mu-type opioid receptor (Mus musculus, UniProt P42866); assay: Agonist activity at mouse MOR expressed in CHO cell membranes assessed as stimulation of [35S]-GTPgammaS binding incubated for 60 mins by scintillation spectroscopy analysis; design: species or system Membrane
T2 sequence (P42866 whole entry): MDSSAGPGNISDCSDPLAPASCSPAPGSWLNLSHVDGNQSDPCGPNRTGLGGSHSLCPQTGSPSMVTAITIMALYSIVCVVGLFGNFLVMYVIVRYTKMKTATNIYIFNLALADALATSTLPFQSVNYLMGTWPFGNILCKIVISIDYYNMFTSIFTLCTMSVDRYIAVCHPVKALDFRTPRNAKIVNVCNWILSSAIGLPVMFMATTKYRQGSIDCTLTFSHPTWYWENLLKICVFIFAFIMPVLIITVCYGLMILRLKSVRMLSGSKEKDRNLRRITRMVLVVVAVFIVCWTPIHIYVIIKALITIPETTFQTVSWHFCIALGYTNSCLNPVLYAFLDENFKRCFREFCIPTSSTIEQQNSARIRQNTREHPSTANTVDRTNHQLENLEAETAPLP
Summary of the method: (§4)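 CHO cell membranes stably expressing cloned mouse opioid receptors; agonist-stimulated [35S]GTPγS binding. Three independent experiments, each in triplicate.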

[11] = Drug concentration in C57BL/6J mouse plasma at 30 mg/kg, po measured after 24 hrs by LC-MS/MS analysis; assay type: ADME, organism-based; settings: in vivo, BLD = below limit of detection
[12] = target: T2, Mu-type opioid receptor; assay: Displacement of [125]IBNtxA from mouse MOR stably expressed in CHO cell membranes incubated for 90 mins; design: species or system Membrane; summary of the method: as §2
[13] = Drug concentration in C57BL/6J mouse brain at 30 mg/kg, po measured after 24 hrs by LC-MS/MS analysis; assay type: ADME, organism-based; settings: in vivo, BLD = below limit of detection
[14] = target: Kappa-type opioid receptor (Mus musculus) (UniProt P33534); assay: Agonist activity at mouse KOR expressed in CHO cell membranes assessed as stimulation of [35S]-GTPgammaS binding by measuring maximal efficacy incubated for 60 mins by scintillation spectroscopy analysis relative to U50,488H; settings: Membrane, filed as agonist
Chain of Kappa-type opioid receptor (Mus musculus) (P33534 whole entry): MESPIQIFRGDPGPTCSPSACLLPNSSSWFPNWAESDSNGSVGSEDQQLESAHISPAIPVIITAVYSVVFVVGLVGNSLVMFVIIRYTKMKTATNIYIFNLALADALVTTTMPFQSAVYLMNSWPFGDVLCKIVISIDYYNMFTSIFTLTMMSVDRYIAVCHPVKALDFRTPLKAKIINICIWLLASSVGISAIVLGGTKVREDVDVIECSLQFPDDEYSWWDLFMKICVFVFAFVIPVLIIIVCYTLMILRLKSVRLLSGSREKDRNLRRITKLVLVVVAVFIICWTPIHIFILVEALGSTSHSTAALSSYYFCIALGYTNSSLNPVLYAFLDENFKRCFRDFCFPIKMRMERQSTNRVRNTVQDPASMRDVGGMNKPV
Summary of the method: (§5)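 CHO cell membranes stably expressing cloned mouse opioid receptors; agonist-stimulated [35S]GTPγS binding. […] Three independent experiments, each in triplicate.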

[15] = target: T3, Kappa-type opioid receptor (Mus musculus, UniProt P33534); assay: Displacement of [125]IBNtxA from mouse KOR stably expressed in CHO cell membranes incubated for 90 mins; design: species or system Membrane; summary of the method: as §2
T3 sequence (P33534 whole entry): as above

[16] = system: Mus musculus; assay: Antinociceptive activity in sc dosed 129Sv6 mouse model assessed as peak effect measured at 15 mins by radiant heat tail flick assay; assay type: functional; settings: 129Sv6, 0.25 h
[17] = Toxicity in sc dosed C57BL/6J mouse assessed as lethality at 50 mg/kg, sc; assay type: organism-based; settings: in vivo, read-out: Activity
Summary of the method: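 Opioid-naïve C57BL/6J mice (n = 4) were given a single 50 mg/kg subcutaneous dose in DMSO/solutol/saline (1:1:8) and observed for lethality, reported as percent of animals dying.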

[18] = target: T3, Kappa-type opioid receptor; assay: (§6) Agonist activity at mouse KOR expressed in CHO cell membranes assessed as stimulation of [35S]-GTPgammaS binding incubated for 60 mins by scintillation spectroscopy analysis; design: species or system Membrane; summary of the method: as §4
[19] = Toxicity in 129Sv6 mouse assessed as fatality at 10 ug, IT; settings: in vivo, other, dose 10 µg
[20] = species on record: Mus musculus; assay: Antinociceptive activity in mouse; assay type: functional, organism-based
[21] = species on record: Mus musculus; assay: animal or person; settings: C57BL/6J, po, 0.5 h
[22] = species on record: Mus musculus; assay: animal or person; settings: 129Sv6, po, 1 h
[23] = species on record: Mus musculus; assay: animal or person; settings: 129Sv6, 0.5 h
[24] = system: Mus musculus; assay: Potency index, ratio of morphine ED50 to test compound ED50 for antinociceptive activity in po dosed C57BL/6J mouse model assessed as peak effect measured at 20 mins by radiant heat tail flick assay; assay type: functional
[25] = system: Mus musculus; assay: Potency index, ratio of morphine ED50 to test compound ED50 for antinociceptive activity in po dosed 129Sv6 mouse model assessed as peak effect measured at 15 mins by radiant heat tail flick assay; assay type: functional; settings: 0.25 h
[26] = Toxicity in C57BL/6J mouse assessed as hyperlocomotion at 1 mg/kg, sc measured after 20 mins; assay type: organism-based; settings: in vivo
[27] = Drug concentration in C57BL/6J mouse plasma at 1 mg/kg, sc measured after 20 mins by LC-MS/MS analysis; assay type: ADME, organism-based
[28] = system: Mus musculus; assay: Antinociceptive activity in po dosed C57BL/6J mouse model assessed as peak effect measured at 20 mins by radiant heat tail flick assay; assay type: functional
[29] = Drug concentration in C57BL/6J mouse brain at 1 mg/kg, sc measured after 20 mins by LC-MS/MS analysis; assay type: ADME, organism-based; settings: read-out: Ct
[30] = Toxicity in C57BL/6J mouse assessed as conditioned place preference at 1 mg/kg, sc; assay type: organism-based; settings: in vivo
Summary of the method: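 C57BL/6J mice (n = 18–24) were habituated to a two-compartment apparatus for 3 h per day over 2 days, then given a 20 min pre-conditioning baseline test. Conditioning used 20 min sessions with drug at 1 mg/kg/d sc or saline. On test day mice explored freely for 20 min, and a difference score was calculated.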

[31] = target: Mu-type opioid receptor (Mus musculus) (UniProt P42866); assay: Potency index, ratio of mitragynine Ki to test compound Ki for displacement of [125]IBNtxA from mouse MOR stably expressed in CHO cell membranes incubated for 90 mins; settings: Membrane
Chain of Mu-type opioid receptor (Mus musculus) (P42866 whole entry): as the sequence (P42866 whole entry) above

[32] = target: Mu-type opioid receptor (Mus musculus) (UniProt P42866); assay: Potency index, ratio of mitragynine EC50 to test compound EC50 for agonist activity at mouse MOR expressed in CHO cell membranes assessed as stimulation of [35S]-GTPgammaS binding incubated for 60 mins by scintillation spectroscopy analysis; settings: Membrane
[33] = target: Delta-type opioid receptor (Mus musculus) (UniProt P32300); assay: as §3; settings: Membrane
Chain of Delta-type opioid receptor (Mus musculus) (P32300 whole entry): as the sequence (P32300 whole entry) above

[34] = target: Mu-type opioid receptor (Mus musculus) (UniProt P42866); assay: Agonist activity at mouse MOR expressed in CHO cell membranes assessed as stimulation of [35S]-GTPgammaS binding by measuring maximal efficacy incubated for 60 mins by scintillation spectroscopy analysis relative DAMGO; settings: Membrane, filed as agonist; summary of the method: as §5
[35] = target: Mu-type opioid receptor (Mus musculus) (UniProt P42866); assay: Partial agonist activity at mouse MOR expressed in CHO cell membranes assessed as stimulation of [35S]-GTPgammaS binding by measuring maximal efficacy incubated for 60 mins by scintillation spectroscopy analysis relative DAMGO; settings: Membrane, filed as partial agonist
Summary of the method: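 Membranes from CHO cells stably expressing mouse MOR were used in an agonist-stimulated [35S]GTPγS binding assay. […] Data are from three independent experiments, each run in triplicate.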

[36] = target: Kappa-type opioid receptor (Mus musculus) (UniProt P33534); assay: as §6; settings: Membrane; summary of the method: as §4

| SMILES | Ki [6] [nM] | EC50 [10] [nM] | Ki [12] [nM] | Emax [14] [%] | Ki [15] [nM] | ED50 [16] [mg/kg] | EC50 [18] [nM] | Emax [34] [%] | also measured |
| --- | --- | --- | --- | --- | --- | --- | --- | --- | --- |
| CC[C@@H]1C[N+]2=C(C[C@@H]1/C(=C\OC)C(=O)OC)c1[nH]c3cccc(OC)c3c1CC2 | 49.1 | 67.5 | 34.1 | 64 | 125 | > 100 | 166 | – | Activity [1]: Toxic; Activity [2]: Toxic; Activity [3]: Toxic; Activity [4]: Toxic; LD50 [5]: 48.4 mg/kg; IC50 [7]: 1100 nM; Activity [8]: Toxic; LD50 [9]: 74 mg/kg; Cp [11]: Bld; Ct [13]: Bld; mortality [17]: 100%; Activity [19]: Toxic; Activity [20]: inactive |
| CN1CC[C@]23c4c5ccc(O)c4O[C@H]2[C@@H](O)C=C[C@H]3[C@H]1C5 [MORPHINE] | – | – | – | – | – | 0.68 | – | – | ED50 [21]: 4.73 mg/kg; ED50 [22]: 3.3 mg/kg; ED50 [23]: 0.7 mg/kg |
| CC[C@@H]1CN2CC[C@@]3(O)C(=Nc4cccc(OC)c43)[C@@H]2C[C@@H]1/C(=C\OC)C(=O)OC | – | – | – | – | – | 0.2 | – | – | Ratio ED50 [24]: 3; Ratio ED50 [25]: 3; Activity [26]: Non-Toxic; concentration at 20 min [27]: 270 nM; ED50 [28]: 0.3 mg/kg; concentration at 20 min [29]: 450 nM; Activity [30]: Toxic; Ratio Ki [31]: 6; Ratio EC50 [32]: 4 |
| CO/C=C(/C(=O)OC)[C@@H]1CCN2CC[C@]3(Nc4cccc(OC)c4C3=O)[C@@H]2C1 | – | – | – | – | – | 0.3 | – | – | Ratio ED50 [24]: 2; Ratio ED50 [25]: 2; Activity [26]: Non-Toxic; concentration at 20 min [27]: 410 nM; ED50 [28]: 0.26 mg/kg; concentration at 20 min [29]: 70 nM |
| CC[C@@H]1C[N+]2([O-])CCc3c([nH]c4cccc(OC)c34)[C@@H]2C[C@@H]1/C(=C\OC)C(=O)OC (stereo not given in full) | 4140 | – | 6900 | – | 7180 | – | – | – | – |
| CC[C@@H]1CN2CCc3c([nH]c4cccc(O[C@@H]5O[C@H](C(=O)O)[C@@H](O)[C@H](O)[C@H]5O)c34)[C@@H]2C[C@@H]1/C(=C\OC)C(=O)OC | 3240 | 5780 | 1670 | 98 | 1270 | > 30 | 1140 | 102 | inhibition [33]: inactive |
| CC[C@@H]1CN2CCc3c([nH]c4cccc(OC)c34)[C@H]2C[C@@H]1/C(=C\OC)C(=O)OC | – | – | – | 58 | – | > 100 | – | – | Emax [35]: 45% |
| CC[C@H]1CN2CCc3c([nH]c4cccc(OC)c34)[C@@H]2C[C@@H]1/C(=C\OC)C(=O)OC | – | – | – | – | – | – | – | 43 | Activity [36]: inactive |
| C=C[C@H]1CN2CCc3c([nH]c4cccc(OC)c34)[C@@H]2C[C@@H]1/C(=C\OC)C(=O)OC | 3390 | 9380 | 666 | 57 | 883 | > 100 | 3590 | 54 | IC50 [7]: > 10000 nM |
| CC[C@@H]1CN2CCc3c([nH]c4cccc(O)c34)[C@@H]2C[C@@H]1/C(=C\OC)C(=O)OC | 1880 | – | 216 | 87 | 1180 | > 100 | 858 | 62 | inhibition [33]: inactive |
